# Results taken from publication PMC4716096 (Kidney Research and Clinical Practice, 2012).
# How the values were obtained:
# [1] = transplant recipient group with a high BMI; cited from earlier work
# [2] = Pharmacokinetic profile of tacrolimus; format: in vivo, human; settings: dose-adjusted whole-blood concentrations; P=0.024 and 0.031
# Summary of the method: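 Stable Korean kidney recipients (n=18; ≥20 y, ≥6 months post-transplant, creatinine <2.0 mg/dL) on steroid/mycophenolate/tacrolimus, trough-targeted 5–10 ng/mL. Fasting; whole blood drawn pre-morning dose (C0) and at 1–4 h post-dose; mass spectrometry. AUC0–4 by linear trapezoidal rule; values dose-adjusted. Lean/fat mass by bioelectrical impedance; groups split at median, compared by Mann-Whitney U (P<0.05).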
# [3] = n-octanol versus water; cited from earlier work
smiles,measurement,setting,value
C=CC[C@@H]1/C=C(\C)C[C@H](C)C[C@H](OC)[C@H]2O[C@@](O)(C(=O)C(=O)N3CCCC[C@H]3C(=O)O[C@H](/C(C)=C/[C@@H]3CC[C@@H](O)[C@H](OC)C3)[C@H](C)[C@@H](O)CC1=O)[C@H](C)C[C@@H]2OC [tacrolimus],tacrolimus levels,[1],higher than 15 ng/mL
same,C0 and C4 in the high-fat group compared with the low-fat group,[2],significantly elevated
same,partition coefficient of tacrolimus in n-octanol relative to water,[3],1000 fold
